Shown are actives, neighbours in structure and some others; about 2.5% of the full set was active somewhere.
DENV2 CPE – inhibitors of DENV2 cytopathic effect, primary screen, cell-based, plate reader, single concentration; DENV2-infected cells, cytopathic effect rescue; CPE inhibition, % at 9.99 µM; 1.7% of 350,000 active; AID 651640, 2012; in the data active means CPE inhibition above about 20%, passing the limit was not always enough; tested in BHK-21 cells
PglD inh – C. jejuni PglD acetyltransferase inhibitors, primary screen, biochemical, DTNB colorimetric, single point. UDP-N-acetylbacillosamine N-acetyltransferase PglD (Campylobacter jejuni). purified PglD enzyme, DTNB colorimetric CoA detection. inhibition, % at 12.5 µM. 0.098% of 360,000 active. AID 602405, 2012; in the data active means inhibition above about 16%, passing the limit was not always enough
SIRT5 inh – SIRT5 desuccinylase inhibitors, primary screen, biochemical, fluorescence imaging, single point, set 5 | NAD-dependent protein deacylase sirtuin-5, mitochondrial (Homo sapiens), Q9NXA8 | Purified SirT5, succinyl-peptide AMC, trypsin-coupled fluorescence | inhibition, % at 15 µM | 1.1% of 330,000 active; in the data active means inhibition above about 15%
E-sel inducer – E-selectin induction in HUVECs, primary screen, imaging, HUVEC, immunofluorescence imaging, single point | activation, % at 7.58 µM | normalized: neutral wells 0, TNF-alpha wells 100 | 0.37% of 260,000 active;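 active means mean E-selectin-positive cell signal at least 10% of the positive control, reached in at least 60% of replicates, without over 20% cell loss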
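Read-out: % PE-positive cells | Test system: HUVEC | Doses: One compound dose added by pin transfer | Buffer or medium: EGM-2 over gelatin coat | Signal: Immunofluorescence imaging | Benchmarks: TNF-alpha, DMSO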
ERAP1 HTS inh – human ERAP1 aminopeptidase inhibitors, primary screen, biochemical, single point, plate reader; Endoplasmic reticulum aminopeptidase 1 (Homo sapiens), Q9NZ08; recombinant ERAP1, Leu-AMC fluorescence, 60 min; inhibition, % at 10.7 µM; 0.15% of 340,000 active; AID 652197, 2013;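 active means mean replicate inhibition of at least 30%, or all replicates individually reaching that 30% level; inactive means mean below 30% and not every replicate reaching it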
PglD inh SP – PglD acetyltransferase inhibitors, confirmation, biochemical, DTNB absorbance, single point, cherry-picked samples; shares compounds with PglD inh; Purified C. jejuni PglD, DTNB absorbance 412 nm; inhibition, % at 20 µM; 320 tested, under 10 active; AID 743156, 2013;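 active means mean inhibition across replicates of at least 20% with every single replicate also at 20% or more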;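 further: initial rate of CoA release by acetyl transfer from AcCoA to the UDP-4-amino sugar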
Each line names hits and unclear results; the compound was inactive in the other large screens (follow-up assays come after a bar, where shown); ! = not active in a repeat.

CCN1C(=O)C(=C/C=C/c2ccco2)C(=O)N(CC)C1=S	SIRT5 inh 21 (no result: PglD inh, E-sel inducer)
CN1CCN(c2cn[nH]c(=O)c2Cl)CC1	E-sel inducer 46
C[C@@H]1CN([C@@H](C)CO)C(=O)CCCn2nncc2CO[C@@H]1CN(C)C(=O)Oc1ccc2ccccc2c1	none
Cc1cc(C)cc(N2C(=O)/C(=C\c3ccc(N4CCN(C)CC4)o3)C(=O)NC2=S)c1	PglD inh 76 (no result: E-sel inducer) | PglD inh SP inactive
CC(C)(C#CC(=O)O)OOC(c1ccccc1)(c1ccccc1)c1ccccc1	ERAP1 HTS inh 41
O=C1NC(=S)NC(=O)C1=Cc1ccc2c(c1)CCN2CCCCl	none (no result: DENV2 CPE, SIRT5 inh, E-sel inducer, ERAP1 HTS inh)
Nc1ccccc1C(=O)OCCc1ccccc1	DENV2 CPE 78 (no result: SIRT5 inh, E-sel inducer)
O=C(Cc1cccnc1)N1CCCCN2[C@@H](CO)[C@@H](c3ccc(C#CC4CCCC4)cc3)[C@@H]2C1	DENV2 CPE 32
CC(C)CN(C(=O)CN1CC=C(c2ccccc2)CC1)c1c(N)n(CC(C)C)c(=O)[nH]c1=O	none (no result: E-sel inducer)
COC(=O)C1=C(c2c(C)noc2C)C[C@@H]2CC[C@H]1N2C(=O)N1CCC(C)CC1	DENV2 CPE 51 (no result: SIRT5 inh, ERAP1 HTS inh)
O=C(Cc1cccnc1)N1CCCCN2[C@H](CO)[C@H](c3ccc(C#CC4CCCC4)cc3)[C@H]2C1	none
COc1ccc(C=C2C(=O)NC(=S)NC2=O)cc1OC	ERAP1 HTS inh 37
CCCCOC(=O)c1ccccc1N	none (no result: SIRT5 inh, E-sel inducer)
CCCNS(=O)(=O)c1ccc(OCC(=O)N2CCN(Cc3ccc4c(c3)OCO4)CC2)c(C)c1	none (no result: PglD inh, E-sel inducer)
Cc1ccc(/C=C2\C(=O)NC(=O)N(CC3CCCO3)C2=O)s1 (configuration not stated)	DENV2 CPE 30
O=C(Cc1cccnc1)N1CCCCN2[C@H](C1)[C@H](c1ccc(C#CC3CCCC3)cc1)[C@@H]2CO	none
CN1CCN(c2ccc([N+](=O)[O-])cc2Cl)CC1	none (no result: DENV2 CPE, PglD inh, SIRT5 inh)
C[C@@H]1CN([C@@H](C)CO)C(=O)CCCn2cc(nn2)CO[C@@H]1CN(C)C(=O)Oc1ccc2ccccc2c1	none
COC(=O)C1=C(c2c(C)noc2C)C[C@@H]2CC[C@H]1N2C(=O)N1CCC(O)CC1	none (no result: SIRT5 inh, ERAP1 HTS inh)
O=C(Cc1cccnc1)N1CCCCN2[C@@H](CO)[C@@H](c3ccc(C#CC4(O)CCCC4)cc3)[C@@H]2C1	DENV2 CPE 40
CCOc1cc(C=C2C(=O)NC(=S)NC2=O)ccc1O	none
COC(=O)[C@H]1[C@H](CO)[C@H]2Cn3c(ccc(-c4ccccc4F)c3=O)[C@@H]1N2CC1CCCC1	none
COc1ccc(-n2c(/C=C/c3ccc4c(c3)OCO4)nc3ccccc3c2=O)cc1	SIRT5 inh 32 (no result: PglD inh)
COc1ccc(OC(=O)N(C)C[C@H]2OCc3cnnn3CCCC(=O)N([C@@H](C)CO)C[C@H]2C)cc1	SIRT5 inh 15!
O=C(Cc1cccnc1)N1CCCCN2[C@H](CO)[C@@H](c3ccc(C#CC4CCCC4)cc3)[C@H]2C1	DENV2 CPE 40
C[C@@H]1CN([C@H](C)CO)C(=O)CCCn2nncc2CO[C@H]1CN(C)C(=O)Oc1ccc2ccccc2c1	DENV2 CPE 56!
CCN(CC)c1ccc(/C=C2\C(=O)NC(=O)N(CC3CCCO3)C2=O)cc1 (configuration not stated)	none (no result: E-sel inducer)
CC(=NNC(=S)N1CC2CCC(CC2)C1)c1nccs1	none (no result: PglD inh)
COc1ccc2c3c1OC1C(O)C=CC4C(C2)[N+](C)(C)CCC341 (configuration not stated)	ERAP1 HTS inh 58
N#Cc1cccc(-c2ccc([C@H]3[C@@H](CO)N4CCCCN(C(=O)Cc5cccnc5)C[C@H]34)cc2)c1	DENV2 CPE 38
COc1ccc(C#Cc2ccc([C@@H]3[C@@H](CO)N4CCCCN(C(=O)Cc5ccncc5)C[C@@H]34)cc2)cc1	DENV2 CPE 36
O=C(Nc1ccc(C(=O)O)cc1)Oc1ccc(N(CCCl)CCCl)cc1	none (no result: PglD inh)
CCCNS(=O)(=O)c1ccc(OCC(=O)N2CCN(Cc3ccc4c(c3)OCO4)CC2)cc1	PglD inh 29 (no result: DENV2 CPE, SIRT5 inh, E-sel inducer, ERAP1 HTS inh) | PglD inh SP inactive
C[C@@H]1CN([C@@H](C)CO)C(=O)CCCn2nncc2CO[C@H]1CN(C)C(=O)Oc1ccc2ccccc2c1	DENV2 CPE 50!
Cc1cc(=O)[nH]c(CCl)n1	none (no result: PglD inh, E-sel inducer)
O=S(=O)(c1cc(Cl)cc(Cl)c1)N1Cc2cc(N3CCOCC3)ccc2-n2nncc2C1	DENV2 CPE 108
N#Cc1ccc(CN2Cc3ccccc3-n3nncc3C2)cc1	DENV2 CPE 109 (no result: E-sel inducer)

Assay outcomes from PubChem.
